In brackets after ≈: the same amount, converted by molar mass. Activity calls are given as the source filed them. The rule behind the calls is not given here.
Experiments:
Enterococcus faecalis [1] = test: Antibacterial activity against Enterococcus faecalis TISTR459 after 8 to 12 hrs by colorimetric microdilution broth technique; type: functional
In short: (§1)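 Broth microdilution with a colorimetric read-out. Bacteria were suspended in RPMI1640 with 1% Alamar Blue. Compound was dissolved in DMSO as a 25 mg/ml stock and added to the first row, then serially halved to a 128-fold final dilution. Plates were incubated at 37 °C for 8–12 h. MIC was the lowest concentration preventing the blue-to-red indicator change. Each assay was run at least three times.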

Shigella sonnei [2] = test: Antibacterial activity against Shigella sonnei after 8 to 12 hrs by colorimetric microdilution broth technique; type: functional
In short: (§2)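 Broth microdilution in RPMI1640. Bacterial suspension in RPMI1640 is mixed with 1% Alamar Blue. Sample dissolved in DMSO at 25 mg/ml (stock) is added to the first row, then serially diluted two-fold down the plate to 128-fold. Plates are incubated at 37 °C for 8–12 h. MIC is the lowest concentration preventing the Alamar Blue change from blue to red. At least three repeats.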

Enterococcus faecalis [3] = test: Antibacterial activity against vancomycin-resistant Enterococcus faecalis ATCC 51299 after 8 to 12 hrs by colorimetric microdilution broth technique; type: functional; in short: as §1
Staphylococcus aureus [4] = test: Antibacterial activity against methicillin-resistant Staphylococcus aureus ATCC 43300 after 8 to 12 hrs by colorimetric microdilution broth technique; type: functional; in short: as §1
Bacillus subtilis [5] = test: Antibacterial activity against Bacillus subtilis after 8 to 12 hrs by colorimetric microdilution broth technique; type: functional; in short: as §2
Staphylococcus aureus [6] = test: Antibacterial activity against Staphylococcus aureus TISTR517 after 8 to 12 hrs by colorimetric microdilution broth technique; type: functional; in short: as §2
Pseudomonas aeruginosa [7] = test: Antibacterial activity against Pseudomonas aeruginosa after 8 to 12 hrs by colorimetric microdilution broth technique; type: functional; in short: as §2
Salmonella typhi [8] = test: Antibacterial activity against Salmonella typhi after 8 to 12 hrs by colorimetric microdilution broth technique; type: functional, Salmonella enterica subsp. enterica serovar Typhi; details: Salmonella enterica; in short: as §1
Pseudomonas aeruginosa [9] = test: Antibacterial activity against Pseudomonas aeruginosa at up to 300 ug/ml after 8 to 12 hrs by colorimetric microdilution broth technique; type: functional, organism-based; in short: as §2
Salmonella typhi [10] = test: Antibacterial activity against Salmonella typhi at up to 300 ug/ml after 8 to 12 hrs by colorimetric microdilution broth technique; type: functional, organism-based; details: Salmonella enterica subsp. enterica serovar Typhi; in short: as §1
Staphylococcus aureus [11] = test: Antibacterial activity against Staphylococcus aureus TISTR517 at up to 300 ug/ml after 8 to 12 hrs by colorimetric microdilution broth technique; type: functional, organism-based; in short: as §2
Enterococcus faecalis [12] = test: Antibacterial activity against Enterococcus faecalis TISTR459 at up to 300 ug/ml after 8 to 12 hrs by colorimetric microdilution broth technique; type: functional, organism-based; in short: as §2
Bacillus subtilis [13] = test: Antibacterial activity against Bacillus subtilis at up to 300 ug/ml after 8 to 12 hrs by colorimetric microdilution broth technique; type: functional, organism-based; in short: as §2
Enterococcus faecalis [14] = test: Antibacterial activity against vancomycin-resistant Enterococcus faecalis ATCC 51299 at up to 300 ug/ml after 8 to 12 hrs by colorimetric microdilution broth technique; type: functional, organism-based; in short: as §1
Shigella sonnei [15] = test: Antibacterial activity against Shigella sonnei at up to 300 ug/ml after 8 to 12 hrs by colorimetric microdilution broth technique; type: functional, organism-based; in short: as §2

SMILES: CCOc1ccc(/C=C/c2ccc3ccccc3[n+]2C)cc1.O=S(=O)([O-])c1ccc(Cl)cc1
- MIC (Enterococcus faecalis [1]): 75 µg/mL
- MIC (Shigella sonnei [2]): 300 µg/mL
- MIC (Enterococcus faecalis [3]): 150 µg/mL
- MIC (Staphylococcus aureus [4]): 2.34 µg/mL
- MIC (Bacillus subtilis [5]): 75 µg/mL

SMILES: CN(C)c1ccc(/C=C/c2ccc3ccccc3[n+]2C)cc1.O=S(=O)([O-])c1ccc(Cl)cc1
- MIC (Staphylococcus aureus [6]): 2.34 µg/mL
- MIC (Enterococcus faecalis [1]): 2.34 µg/mL
- MIC (Shigella sonnei [2]): 2.34 µg/mL
- MIC (Enterococcus faecalis [3]): 2.34 µg/mL
- MIC (Pseudomonas aeruginosa [7]): 300 µg/mL
- MIC (Staphylococcus aureus [4]): 2.34 µg/mL
- MIC (Bacillus subtilis [5]): 2.34 µg/mL
- MIC (Salmonella typhi [8]): 300 µg/mL

SMILES: CN[C@H](CC(C)C)C(=O)N[C@H]1C(=O)N[C@@H](CC(N)=O)C(=O)N[C@H]2C(=O)N[C@H]3C(=O)N[C@H](C(=O)N[C@H](C(=O)O)c4cc(O)cc(O)c4-c4cc3ccc4O)[C@H](O)c3ccc(c(Cl)c3)Oc3cc2cc(c3O[C@@H]2O[C@H](CO)[C@@H](O)[C@H](O)[C@H]2O[C@H]2C[C@](C)(N)[C@H](O)[C@H](C)O2)Oc2ccc(cc2Cl)[C@H]1O [VANCOMYCIN]
- MIC (Staphylococcus aureus [6]): 9.37 µg/mL (≈ 6.47 µM)
- MIC (Enterococcus faecalis [1]): 9.38 µg/mL (≈ 6.47 µM)
- MIC (Shigella sonnei [2]): 2.34 µg/mL (≈ 1.61 µM)
- MIC (Enterococcus faecalis [3]): 2.34 µg/mL (≈ 1.61 µM)
- MIC (Pseudomonas aeruginosa [7]): 2.34 µg/mL (≈ 1.61 µM)
- MIC (Staphylococcus aureus [4]): < 2.34 µg/mL
- MIC (Bacillus subtilis [5]): 2.34 µg/mL (≈ 1.61 µM)
- MIC (Salmonella typhi [8]): 2.34 µg/mL (≈ 1.61 µM)

SMILES: CN(C)c1ccc(/C=C/c2ccc3ccccc3[n+]2C)cc1.COc1ccc(S(=O)(=O)[O-])cc1 [listing 1 of 2 here]
- MIC (Pseudomonas aeruginosa [9]): inactive
- MIC (Salmonella typhi [10]): inactive
- MIC (Staphylococcus aureus [11]): inactive

SMILES: CCOc1ccc(/C=C/c2cccc[n+]2C)cc1.COc1ccc(S(=O)(=O)[O-])cc1 [listing 1 of 2 here]
- MIC (Pseudomonas aeruginosa [9]): inactive
- MIC (Salmonella typhi [10]): inactive
- MIC (Enterococcus faecalis [12]): inactive
- MIC (Bacillus subtilis [13]): inactive
- MIC (Enterococcus faecalis [14]): inactive
- MIC (Staphylococcus aureus [11]): inactive
- MIC (Shigella sonnei [15]): inactive

SMILES: CN(C)c1ccc(C=Cc2cccc[n+]2C)cc1.[I-]
- MIC (Staphylococcus aureus [6]): 300 µg/mL
- MIC (Enterococcus faecalis [1]): 300 µg/mL
- MIC (Shigella sonnei [2]): 300 µg/mL
- MIC (Enterococcus faecalis [3]): 300 µg/mL
- MIC (Pseudomonas aeruginosa [7]): 300 µg/mL
- MIC (Staphylococcus aureus [4]): 37.5 µg/mL
- MIC (Bacillus subtilis [5]): 300 µg/mL
- MIC (Salmonella typhi [8]): 300 µg/mL

SMILES: CCOc1ccc(/C=C/c2cccc[n+]2C)cc1.O=S(=O)([O-])c1ccc(Cl)cc1
- MIC (Staphylococcus aureus [4]): 75 µg/mL

SMILES: CCOc1ccc(/C=C/c2ccc3ccccc3[n+]2C)cc1.Nc1ccc(S(=O)(=O)[O-])cc1 [listing 1 of 2 here]
- MIC (Pseudomonas aeruginosa [9]): inactive

SMILES: CN(C)c1ccc(/C=C/c2ccc3ccccc3[n+]2C)cc1.COc1ccc(S(=O)(=O)[O-])cc1 [listing 2 of 2 here]
- MIC (Enterococcus faecalis [1]): 150 µg/mL
- MIC (Shigella sonnei [2]): 150 µg/mL
- MIC (Enterococcus faecalis [3]): 150 µg/mL
- MIC (Staphylococcus aureus [4]): 2.34 µg/mL
- MIC (Bacillus subtilis [5]): 75 µg/mL

SMILES: CCOc1ccc(/C=C/c2cccc[n+]2C)cc1.O=S(=O)([O-])c1ccc(Br)cc1 [listing 1 of 2 here]
- MIC (Shigella sonnei [2]): 300 µg/mL
- MIC (Staphylococcus aureus [4]): 18.8 µg/mL
- MIC (Salmonella typhi [8]): 300 µg/mL

SMILES: CCOc1ccc(/C=C/c2cccc[n+]2C)cc1.COc1ccc(S(=O)(=O)[O-])cc1 [listing 2 of 2 here]
- MIC (Staphylococcus aureus [4]): 150 µg/mL

SMILES: CN(C)c1ccc(/C=C/c2ccc3ccccc3[n+]2C)cc1.Nc1ccc(S(=O)(=O)[O-])cc1
- MIC (Staphylococcus aureus [6]): 75 µg/mL
- MIC (Enterococcus faecalis [1]): 75 µg/mL
- MIC (Shigella sonnei [2]): 75 µg/mL
- MIC (Enterococcus faecalis [3]): 18.8 µg/mL
- MIC (Pseudomonas aeruginosa [7]): 150 µg/mL
- MIC (Staphylococcus aureus [4]): 2.34 µg/mL
- MIC (Bacillus subtilis [5]): 18.8 µg/mL
- MIC (Salmonella typhi [8]): 75 µg/mL

SMILES: CN(C)c1ccc(/C=C/c2ccc3ccccc3[n+]2C)cc1.[I-]
- MIC (Staphylococcus aureus [6]): 18.8 µg/mL
- MIC (Enterococcus faecalis [1]): 18.8 µg/mL
- MIC (Shigella sonnei [2]): 4.68 µg/mL
- MIC (Enterococcus faecalis [3]): 4.68 µg/mL
- MIC (Pseudomonas aeruginosa [7]): 300 µg/mL
- MIC (Staphylococcus aureus [4]): 9.37 µg/mL
- MIC (Bacillus subtilis [5]): 9.37 µg/mL
- MIC (Salmonella typhi [8]): 300 µg/mL

SMILES: CN(C)c1ccc(/C=C/c2ccc3ccccc3[n+]2C)cc1.O=S(=O)([O-])c1ccc(Br)cc1
- MIC (Staphylococcus aureus [6]): 2.34 µg/mL
- MIC (Enterococcus faecalis [1]): 2.34 µg/mL
- MIC (Shigella sonnei [2]): 2.34 µg/mL
- MIC (Enterococcus faecalis [3]): 2.34 µg/mL
- MIC (Pseudomonas aeruginosa [7]): 300 µg/mL
- MIC (Staphylococcus aureus [4]): 2.34 µg/mL
- MIC (Bacillus subtilis [5]): 2.34 µg/mL
- MIC (Salmonella typhi [8]): 300 µg/mL

SMILES: CCOc1ccc(/C=C/c2cccc[n+]2C)cc1
- MIC (Pseudomonas aeruginosa [9]): inactive
- MIC (Salmonella typhi [10]): inactive
- MIC (Enterococcus faecalis [12]): inactive
- MIC (Bacillus subtilis [13]): inactive
- MIC (Enterococcus faecalis [14]): inactive
- MIC (Staphylococcus aureus [11]): inactive
- MIC (Shigella sonnei [15]): inactive

SMILES: CCOc1ccc(/C=C/c2ccc3ccccc3[n+]2C)cc1.O=S(=O)([O-])c1ccc(Br)cc1
- MIC (Staphylococcus aureus [6]): 300 µg/mL
- MIC (Enterococcus faecalis [1]): 37.5 µg/mL
- MIC (Shigella sonnei [2]): 75 µg/mL
- MIC (Enterococcus faecalis [3]): 18.8 µg/mL
- MIC (Staphylococcus aureus [4]): 2.34 µg/mL
- MIC (Bacillus subtilis [5]): 18.8 µg/mL

SMILES: CCOc1ccc(/C=C/c2ccc3ccccc3[n+]2C)cc1.Nc1ccc(S(=O)(=O)[O-])cc1 [listing 2 of 2 here]
- MIC (Staphylococcus aureus [6]): 37.5 µg/mL
- MIC (Enterococcus faecalis [1]): 37.5 µg/mL
- MIC (Shigella sonnei [2]): 75 µg/mL
- MIC (Enterococcus faecalis [3]): 75 µg/mL
- MIC (Staphylococcus aureus [4]): 4.68 µg/mL
- MIC (Bacillus subtilis [5]): 37.5 µg/mL
- MIC (Salmonella typhi [8]): 75 µg/mL

SMILES: CCOc1ccc(/C=C/c2cccc[n+]2C)cc1.O=S(=O)([O-])c1ccc(Br)cc1 [listing 2 of 2 here]
- MIC (Pseudomonas aeruginosa [9]): inactive
- MIC (Enterococcus faecalis [12]): inactive
- MIC (Bacillus subtilis [13]): inactive
- MIC (Enterococcus faecalis [14]): inactive
- MIC (Staphylococcus aureus [11]): inactive
